Legend:
Assay type in all cases: functional
HCC 2998 = test: Growth inhibition of human HCC2998 cells after 48 hrs; details: HCC 2998, 48 h
Procedure, shortened: (§1)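 NCI in vitro human tumour cell line screen (about 60 lines, nine subpanels). Compounds dissolved in DMSO, diluted in phosphate-buffered saline (final DMSO under 1%), tested at five concentrations from 0.01 to 100, in duplicate wells. Cells at 6 × 10⁴ cells/mL, 37 °C, 5% CO₂, 48 h. GI50 (50% decrease in net growth) taken from log concentration versus % growth inhibition curves; subpanel values are subpanel mean-graph midpoints.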

MCF7 = test: Growth inhibition of human MCF7 cells after 48 hrs; details: MCF7, 48 h; procedure, shortened: as §1
[1] = Growth inhibition of human Breast cancer cells after 48 hrs; details: Cancer cell lines; procedure, shortened: as §1
[2] = Growth inhibition of human CNS cancer cells after 48 hrs; details: Cancer cell lines; procedure, shortened: as §1
NSCLC = test: Growth inhibition of human NSCLC cell after 48 hrs; procedure, shortened: as §1
OVCAR-3 = test: Growth inhibition of human OVCAR-3 cells after 48 hrs; details: OVCAR-3, 48 h; procedure, shortened: as §1
[3] = Growth inhibition of human Ovarian cancer cells after 48 hrs; details: Cancer cell lines; procedure, shortened: as §1
[4] = Growth inhibition of human Colon cancer cells after 48 hrs; details: Cancer cell lines; procedure, shortened: as §1
Leukemia cell = test: Growth inhibition of human Leukemia cells after 48 hrs; procedure, shortened: as §1
[5] = Growth inhibition of human Prostate cancer cells after 48 hrs; details: Cancer cell lines; procedure, shortened: as §1
[6] = Growth inhibition of human Renal cancer cells after 48 hrs; details: Cancer cell lines; procedure, shortened: as §1
Melanoma cell = test: Growth inhibition of human Melanoma cells after 48 hrs; procedure, shortened: as §1
EKVX = test: Growth inhibition of human EKVX cells after 48 hrs; procedure, shortened: as §1
UACC-257 = test: Growth inhibition of human UACC257 cells after 48 hrs; details: UACC-257, 48 h; procedure, shortened: as §1

GI50 (HCC 2998) [µM] | GI50 (MCF7) [µM] | GI50 (OVCAR-3) [µM] | GI50 (Leukemia cell) [µM] | GI50 (Melanoma cell) [µM] | SMILES | GI50 [1] [µM] | GI50 [2] [µM] | GI50 (NSCLC) [µM] | GI50 [3] [µM] | GI50 [4] [µM] | GI50 [5] [µM] | GI50 [6] [µM] | GI50 (EKVX) [µM] | GI50 (UACC-257) [µM]
0.9 | 4.2 | > 100 | 30.3 | 4.5 | NNC(=O)c1c(NC(=O)NS(=O)(=O)c2ccccc2)sc2c1CCCCC2 | 4.5 | > 100 | 10.5 | 1.5 | 3.5 | 15.8 | > 100 | > 100 | 2.8
> 100 | > 100 | > 100 | 42.2 | 65.3 | CCCNC(=O)c1c(NC(=O)NS(=O)(=O)c2ccccc2)sc2c1CCCCC2 | 70.3 | 72.5 | 54.2 | 76.5 | 85.3 | 90.2 | 80.3 | 6.2 | > 100
16.9 | > 100 | 11.9 | > 100 | 52.3 | O=C(Nc1sc2c(c1C(=O)N1CCN(c3ccccc3)CC1)CCCCC2)NS(=O)(=O)c1ccccc1 | 58.2 | 55.8 | 36.2 | 36.2 | 11.5 | 60.3 | 65.2 | > 100 | > 100
1.6 | > 100 | 14.8 | > 100 | 31.3 | O=C(Nc1sc2c(c1C(=O)NNc1ccc(Br)cc1)CCCCC2)NS(=O)(=O)c1ccccc1 | 5.3 | 25.5 | 11.5 | 10.2 | 1.6 | > 100 | 11.5 | > 100 | > 100

The remaining lines, values behind:

SMILES | GI50 (HCC 2998) [µM] | GI50 (MCF7) [µM] | GI50 (OVCAR-3) [µM] | GI50 (Leukemia cell) [µM] | GI50 (Melanoma cell) [µM] | GI50 [1] [µM] | GI50 [2] [µM] | GI50 (NSCLC) [µM] | GI50 [3] [µM] | GI50 [4] [µM] | GI50 [5] [µM] | GI50 [6] [µM] | GI50 (EKVX) [µM] | GI50 (UACC-257) [µM]
O=c1[nH]c2sc3c(c2c(=O)n1S(=O)(=O)c1ccccc1)CCCCC3 | 19.5 | > 100 | > 100 | 42.2 | 26.2 | 22.5 | 81.3 | 9.3 | 34.2 | 20.5 | 34.2 | 50.2 | 3.8 | > 100
O=C(Nc1sc2c(c1C(=O)NNc1ccccc1)CCCCC2)NS(=O)(=O)c1ccccc1 | 6.3 | > 100 | 15.2 | 18.6 | 32.3 | 18.5 | 30.9 | 16 | 15.2 | 7 | > 100 | 26.3 | > 100 | > 100
CCCCNC(=O)c1c(NC(=O)NS(=O)(=O)c2ccccc2)sc2c1CCCCC2 |  |  |  | > 100 | 76.7 | 85.2 | 85.3 | 30.3 | > 100 | 65.2 | 92.6 | 72.3 |  | 
O=C(Nc1sc2c(c1C(=O)NNc1ccc(Cl)cc1)CCCCC2)NS(=O)(=O)c1ccccc1 | 2.9 | 8.3 | > 100 | 30.6 | 4.2 | 5.9 | 12 | 8.6 | 7.5 | 1.2 | 14.5 | > 100 | > 100 | > 100
CN1CCN(C(=O)c2c(NC(=O)NS(=O)(=O)c3ccccc3)sc3c2CCCCC3)CC1 | 15.3 | > 100 | > 100 | > 100 | 61.2 | 49.2 | 56.2 | 22.3 | 31.3 | 9.2 | 80.2 | 42.3 | > 100 | > 100

Source: ChEMBL document CHEMBL1154725, “Synthesis and antitumor evaluation of novel diarylsulfonylurea derivatives: molecular modeling applications” (2010)
